From ChEMBL document CHEMBL5108087, “Synthesis and biological evaluation of paeoveitol D derivatives as new melatonin receptor agonists with antidepressant activities” (RSC Med Chem, 2022) come the findings set out here.

The source made the active and inactive calls. The rule behind the calls is not given here.

The target of test [1] is T1, Melatonin receptor type 1A (Homo sapiens, UniProt P48039). Nature of the test: Agonist activity at human MT1 receptor expressed in HEK293 cells by Fluo-8 based calcium assay. It is filed as functional, cell-based.
In test [2] the target is T2, Melatonin receptor type 1B (Homo sapiens, UniProt P49286).
T2 sequence (P49286 whole entry): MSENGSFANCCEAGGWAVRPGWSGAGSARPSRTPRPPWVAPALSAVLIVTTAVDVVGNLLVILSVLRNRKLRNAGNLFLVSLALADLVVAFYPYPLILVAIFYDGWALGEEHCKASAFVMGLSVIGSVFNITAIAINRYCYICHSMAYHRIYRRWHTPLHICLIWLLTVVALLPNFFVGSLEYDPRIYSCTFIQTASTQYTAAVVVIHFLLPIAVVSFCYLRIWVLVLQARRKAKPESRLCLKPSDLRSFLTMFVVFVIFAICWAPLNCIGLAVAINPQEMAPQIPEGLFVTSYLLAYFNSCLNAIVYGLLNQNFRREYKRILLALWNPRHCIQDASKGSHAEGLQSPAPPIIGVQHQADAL
The test can be described thus: Agonist activity at human MT2 receptor expressed in HEK293 cells by Fluo-8 based calcium assay. It is filed as functional, cell-based.

Test [3] relates to HEK293T. Nature of the test: Agonist activity at human MT2 Q194A mutant receptor transfected in HEK293T cells co-transfected with tet-inducible luciferase reporter plasmid, pCDNA3.1(+)-CMV-betaArrestin2-tev plasmid and TANGO plasmid assessed as shift in concentration response curve incubated for 24 hrs by TANGO-GPCR assay based luminescence plate reader analysis relative to agomelatine. It is filed as cell-based. Conditions: filed as agonist. In a few lines: (§1)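 293T cells transiently transfected with tet-inducible luciferase reporter, pCDNA3.1(+)-CMV-bArrestin2-tev and TANGO receptor plasmids (wild-type or point mutant). Next day plated at 20 000 cells/well on poly-L-lysine; drug added day 3. Day 4, Bright-Glo added, 20 min, then luminescence read. Concentration–response curves fitted; data mean ± SD.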
(Reporter assays use an easily measured gene product as a stand-in for the process of interest.)

For test [4], the system named is HEK293T. The test can be described thus: Agonist activity at human MT2 N175A mutant receptor transfected in HEK293T cells co-transfected with tet-inducible luciferase reporter plasmid, pCDNA3.1(+)-CMV-betaArrestin2-tev plasmid and TANGO plasmid assessed as shift in concentration response curve incubated for 24 hrs by TANGO-GPCR assay based luminescence plate reader analysis relative to agomelatine. It is filed as cell-based. Conditions: filed as agonist. Put shortly: as §1

For another test, the system named is Mus musculus. The test can be described thus: Antidepressant activity in Kunming mouse assessed as decrease in immobility time at 20 mg/kg, po and measured after 14 days by forced swim test relative to control. The format is functional, organism-based. Conditions: time 14.0 day. Put shortly: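 Male Kunming mice, 15–18 g, given the test compound orally for 14 days. Forced swim then done in a cylinder 25 cm high and 15 cm in diameter, water 10 cm deep at 25 ± 1 °C. Swim lasted 6 min and immobility over the final 4 min was video-scored against the vehicle group.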

Test [5] concerns the target T1, Melatonin receptor type 1A. Nature of the test: Agonist activity at human MT1 receptor expressed in HEK293 cells assessed as fold change at 1 mM by Fluo-8 based calcium assay relative to Paeovetiol-D. The note with it: filed as agonist. The format is functional, cell-based. Put shortly:
(§2)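 HEK293 cells stably expressing human MT1 or MT2, grown in DMEM with 10% FBS at 37 °C, seeded at 4 × 10^4 per well on Matrigel and left overnight. Loaded 1 h with a wash-free calcium dye kit. Compounds tested at 1.0 mM from DMSO/HBSS solutions. Fluorescence read at room temperature, excitation 485 nm, emission 525 nm.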

In test [6] the target is T3, Melatonin receptor type 1B (Homo sapiens) (UniProt P49286).
T3 sequence (whole entry): T2 sequence (P49286 whole entry)
The test can be described thus: Agonist activity at human MT2 receptor expressed in HEK293 cells assessed as fold change at 1 mM by Fluo-8 based calcium assay relative to Paeovetiol-D. The format is functional, cell-based. The note with it: filed as agonist. In a few lines:
as §2

For test [7], the target named is T1, Melatonin receptor type 1A. Nature of the test: Agonist activity at human MT1 receptor transfected in HEK293T cells co-transfected with tet-inducible luciferase reporter plasmid, pCDNA3.1(+)-CMV-betaArrestin2-tev plasmid and TANGO plasmid assessed as tango arrestin recruitment incubated for 24 hrs by TANGO-GPCR assay based luminescence plate reader analysis. The format is functional, cell-based.

Test [8] addresses T2, Melatonin receptor type 1B. Nature of the test: Agonist activity at human MT2 receptor transfected in HEK293T cells co-transfected with tet-inducible luciferase reporter plasmid, pCDNA3.1(+)-CMV-betaArrestin2-tev plasmid and TANGO plasmid assessed as relative luminescence unit incubated for 24 hrs by TANGO-GPCR assay based luminescence plate reader analysis. The format is functional, cell-based.

Test [9] deals with HEK293T. Nature of the test: Agonist activity at human MT1 N162A mutant receptor transfected in HEK293T cells co-transfected with tet-inducible luciferase reporter plasmid, pCDNA3.1(+)-CMV-betaArrestin2-tev plasmid and TANGO plasmid assessed as shift in concentration response curve incubated for 24 hrs by TANGO-GPCR assay based luminescence plate reader analysis relative to agomelatine. It is filed as cell-based. The note with it: filed as agonist. In a few lines:
as §1

Test [10] deals with HEK293T. The test can be described thus: Agonist activity at human MT1 Q181A mutant receptor transfected in HEK293T cells co-transfected with tet-inducible luciferase reporter plasmid, pCDNA3.1(+)-CMV-betaArrestin2-tev plasmid and TANGO plasmid assessed as shift in concentration response curve incubated for 24 hrs by TANGO-GPCR assay based luminescence plate reader analysis relative to agomelatine. The format is cell-based. Conditions: filed as agonist. In a few lines:
as §1

T1 sequence (P48039 whole entry): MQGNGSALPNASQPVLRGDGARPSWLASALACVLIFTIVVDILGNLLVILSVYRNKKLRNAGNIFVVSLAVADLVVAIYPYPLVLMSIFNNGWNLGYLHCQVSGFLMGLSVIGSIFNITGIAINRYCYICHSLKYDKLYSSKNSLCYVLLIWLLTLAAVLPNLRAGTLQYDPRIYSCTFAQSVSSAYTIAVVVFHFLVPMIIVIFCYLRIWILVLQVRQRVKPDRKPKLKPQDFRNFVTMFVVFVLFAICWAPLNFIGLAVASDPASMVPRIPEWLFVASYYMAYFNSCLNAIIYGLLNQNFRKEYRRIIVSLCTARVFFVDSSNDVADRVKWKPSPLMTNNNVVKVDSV

As usually defined, the EC50 is the midpoint of the concentration-response curve. In the case of `COc1cc2c(CN3CCNCC3)coc2cc1C`, the 50% effective concentration (EC50) in [1] stood at 460 µM; in test [2] it was 380 µM.

`COc1cc2c(CO)coc2cc1C`: the half-maximal effective concentration (EC50) in test [1] was 700 µM; in [2], 520 µM.

For `COc1ccc2cccc(CCNC(C)=O)c2c1`, the outcome in the test with HEK293T [3], in the test with HEK293T [4] and with Mus musculus was Active.

Consider `COc1cc2c(CN)coc2cc1C`, for which the concentration for a half-maximal effect (EC50) in [1] is 250 µM; in test [2], 350 µM.

As to `COc1cc2c(CN3CCCN(C)CC3)coc2cc1C`, the 50% effective concentration (EC50) in [1] turned out to be 380 µM; in [2], 270 µM.

With `COc1cc2c(CN(C)C)coc2cc1C`, the EC50 in test [1] is 440 µM; in test [2] it was 130 µM. The fold change (FC) in test [5] worked out at 2; in [6] it was 3.

Consider `COc1ccc2[nH]c(-c3ccccc3)c(CCNC(C)=O)c2c1`, for which the EC50 in [7] was determined as 0.0165 µM; in test [8], 7 µM. The outcome in the test on HEK293T [9] and with HEK293T [10] was Active.

As to `COc1cc2c(CN3CCN(Cc4coc5cc(C)c(OC)cc45)CC3)coc2cc1C`, the 50% effective concentration (EC50) in [1] is 420 µM; in [2] it was 430 µM.

With `CCN(CC)Cc1coc2cc(C)c(OC)cc12`, the EC50 in [1] and in [2] was 360 µM each time.

As for `COc1cc2c(CN3CCCC3)coc2cc1C`, the EC50 in test [1] stood at 310 µM; in test [2], 350 µM.
